Source: ChEMBL document CHEMBL3244382, “Structural requirements for antileukemic activity among the naturally occurring and semisynthetic maytansinoids” (J Med Chem, 1978)
In brackets after ≈: the same amount, converted by molar mass. Activity calls are given as the source filed them.

Columns and labels:
[1] = tested on: Mus musculus; assay: Toxicity in PS mouse allografted with mouse P388 cells assessed as change in body weight at 1.6 ug/kg relative to control; assay type: organism-based; conditions: in vivo, 0.0016 mg/kg
Summary of the method: (§1)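 P388 (PS) leukemia in mice, 6 mice per dose group. Weight change is the difference in grams between treated and control animals. Survivors are recorded on toxicity day, normally 4 days after the first injection.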

[2] = tested on: Mus musculus; assay: Toxicity in PS mouse allografted with mouse P388 cells assessed as survival at 3.1 ug/kg after 4 days; assay type: organism-based; conditions: in vivo, 0.0031 mg/kg, 96 h
Summary of the method: (§2)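 PS (P388) leukemic mice, six started per dose group. Toxicity scored as survivors on the toxicity day over the number of mice started. The toxicity day is normally 4 days after the first injection.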

[3] = target: Tubulin (Homo sapiens) (UniProt P68371+Q9H4B7+P0DPH7+P68366+Q13509+Q71U36+P04350+Q3ZCM7+P07437+P68363+Q9BQE3+Q6PEY2+Q13885+Q9BVA1+Q9BUF5); assay: Inhibition of brain tubulin polymerization (unknown origin) at 37 degC by spectrophotometry
[4] = tested on: P388; assay: Antitumor activity against mouse P388 cells allografted in PS mouse assessed as median survival time at 100 ug/kg relative to control; assay type: functional
Summary of the method: (§3)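 P388 leukemia (PS) in mice, six mice started per dose group. Read-out is T/C: median survival time of the treated group divided by that of the untreated control group, expressed as a percent. The NIH protocol counts a compound as active when T/C > 125%.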

[5] = tested on: P388; assay: Antitumor activity against mouse P388 cells allografted in PS mouse assessed as median survival time at 6.2 ug/kg relative to control; assay type: functional; summary of the method: as §3
[6] = tested on: P388; assay: Antitumor activity against mouse P388 cells allografted in PS mouse assessed as median survival time at 25 ug/kg relative to control; assay type: functional; summary of the method: as §3
[7] = tested on: Mus musculus; assay: Toxicity in PS mouse allografted with mouse P388 cells assessed as change in body weight at 200 ug/kg relative to control; assay type: organism-based; conditions: in vivo, 0.2 mg/kg; summary of the method: as §1
[8] = tested on: P388; assay: Antitumor activity against mouse P388 cells allografted in PS mouse assessed as median survival time at 12.5 ug/kg relative to control; assay type: functional; summary of the method: as §3
[9] = tested on: Mus musculus; assay: Toxicity in PS mouse allografted with mouse P388 cells assessed as change in body weight at 12.5 ug/kg relative to control; assay type: organism-based; conditions: in vivo, 0.0125 mg/kg; summary of the method: as §1
[10] = tested on: KB; assay: Cytotoxicity against human KB cells; assay type: functional; conditions: read-out: ED50 (the source's name)
[11] = tested on: P388; assay: Antitumor activity against mouse P388 cells allografted in PS mouse assessed as median survival time at 200 ug/kg relative to control; assay type: functional; summary of the method: as §3
[12] = tested on: Mus musculus; assay: Toxicity in PS mouse allografted with mouse P388 cells assessed as change in body weight at 3.1 ug/kg relative to control; assay type: organism-based; conditions: in vivo, 0.0031 mg/kg; summary of the method: as §1
[13] = tested on: Mus musculus; assay: Toxicity in PS mouse allografted with mouse P388 cells assessed as survival at 6.2 ug/kg after 4 days; assay type: organism-based; conditions: in vivo, 0.0062 mg/kg, 96 h; summary of the method: as §2
[14] = tested on: Mus musculus; assay: Toxicity in PS mouse allografted with mouse P388 cells assessed as change in body weight at 100 ug/kg relative to control; assay type: organism-based; conditions: in vivo, 0.1 mg/kg; summary of the method: as §1
[15] = tested on: P388; assay: Antitumor activity against mouse P388 cells allografted in PS mouse assessed as median survival time at 3.1 ug/kg relative to control; assay type: functional; summary of the method: as §3
[16] = tested on: Mus musculus; assay: Toxicity in PS mouse allografted with mouse P388 cells assessed as change in body weight at 50 ug/kg relative to control; assay type: organism-based; conditions: in vivo, 0.05 mg/kg; summary of the method: as §1
[17] = tested on: Mus musculus; assay: Toxicity in PS mouse allografted with mouse P388 cells assessed as survival at 25 ug/kg after 4 days; assay type: organism-based; conditions: in vivo, 0.025 mg/kg, 96 h; summary of the method: as §2
[18] = tested on: Mus musculus; assay: Toxicity in PS mouse allografted with mouse P388 cells assessed as survival at 100 ug/kg after 4 days; assay type: organism-based; conditions: in vivo, 0.1 mg/kg, 96 h; summary of the method: as §2
[19] = tested on: Mus musculus; assay: Toxicity in PS mouse allografted with mouse P388 cells assessed as survival at 12.5 ug/kg after 4 days; assay type: organism-based; conditions: in vivo, 0.0125 mg/kg, 96 h; summary of the method: as §2
[20] = tested on: P388; assay: Antitumor activity against mouse P388 cells allografted in PS mouse assessed as median survival time at 400 ug/kg relative to control; assay type: functional; summary of the method: as §3
[21] = tested on: Mus musculus; assay: Toxicity in PS mouse allografted with mouse P388 cells assessed as survival at 400 ug/kg after 4 days; assay type: organism-based; conditions: in vivo, 0.4 mg/kg, 96 h; summary of the method: as §2
[22] = tested on: P388; assay: Antitumor activity against mouse P388 cells allografted in PS mouse assessed as median survival time at 50 ug/kg relative to control; assay type: functional; summary of the method: as §3
[23] = tested on: P388; assay: Antitumor activity against mouse P388 cells allografted in PS mouse assessed as median survival time at 1.6 ug/kg relative to control; assay type: functional; summary of the method: as §3
[24] = tested on: Paracentrotus lividus; assay: Antimitotic activity against sea urchin eggs assessed as drug level causing inhibition of mitosis; assay type: functional; conditions: Egg
[25] = tested on: Mus musculus; assay: Toxicity in PS mouse allografted with mouse P388 cells assessed as change in body weight at 25 ug/kg relative to control; assay type: organism-based; conditions: in vivo, 0.025 mg/kg; summary of the method: as §1
[26] = tested on: Mus musculus; assay: Toxicity in PS mouse allografted with mouse P388 cells assessed as survival at 1.6 ug/kg after 4 days; assay type: organism-based; conditions: in vivo, 0.0016 mg/kg, 96 h; summary of the method: as §2
[27] = tested on: Mus musculus; assay: Toxicity in PS mouse allografted with mouse P388 cells assessed as survival at 50 ug/kg after 4 days; assay type: organism-based; conditions: in vivo, 0.05 mg/kg, 96 h; summary of the method: as §2
[28] = tested on: Mus musculus; assay: Toxicity in PS mouse allografted with mouse P388 cells assessed as survival at 200 ug/kg after 4 days; assay type: organism-based; conditions: in vivo, 0.2 mg/kg, 96 h; summary of the method: as §2
[29] = tested on: Mus musculus; assay: Toxicity in PS mouse allografted with mouse P388 cells assessed as change in body weight at 6.2 ug/kg relative to control; assay type: organism-based; conditions: in vivo, 0.0062 mg/kg; summary of the method: as §1
[30] = tested on: Mus musculus; assay: Toxicity in PS mouse allografted with mouse P388 cells assessed as change in body weight at 400 ug/kg relative to control; assay type: organism-based; conditions: in vivo, 0.4 mg/kg; summary of the method: as §1
[31] = tested on: Mus musculus; assay: Toxicity in PS mouse allografted with mouse P388 cells assessed as survival at 0.2 ug/kg after 4 days; assay type: organism-based; conditions: in vivo, 0.0002 mg/kg, 96 h; summary of the method: as §2
[32] = tested on: P388; assay: Antitumor activity against mouse P388 cells allografted in PS mouse assessed as median survival time at 0.4 ug/kg relative to control; assay type: functional; summary of the method: as §3
[33] = tested on: Mus musculus; assay: Toxicity in PS mouse allografted with mouse P388 cells assessed as survival at 0.4 ug/kg after 4 days; assay type: organism-based; conditions: in vivo, 0.0004 mg/kg, 96 h; summary of the method: as §2
[34] = tested on: P388; assay: Antitumor activity against mouse P388 cells allografted in PS mouse assessed as median survival time at 0.2 ug/kg relative to control; assay type: functional; summary of the method: as §3
[35] = tested on: Mus musculus; assay: Toxicity in PS mouse allografted with mouse P388 cells assessed as survival at 0.8 ug/kg after 4 days; assay type: organism-based; conditions: in vivo, 0.0008 mg/kg, 96 h; summary of the method: as §2
[36] = tested on: Mus musculus; assay: Toxicity in PS mouse allografted with mouse P388 cells assessed as change in body weight at 0.8 ug/kg relative to control; assay type: organism-based; conditions: in vivo, 0.0008 mg/kg
Summary of the method: (§4)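 PS (P388 leukemia) mice, six per dose group. Toxicity read as the difference in grams between the weights of treated and control animals.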

[37] = tested on: P388; assay: Antitumor activity against mouse P388 cells allografted in PS mouse assessed as median survival time at 0.8 ug/kg relative to control; assay type: functional; summary of the method: as §3
[38] = tested on: Mus musculus; assay: Toxicity in PS mouse allografted with mouse P388 cells assessed as change in body weight at 0.4 ug/kg relative to control; assay type: organism-based; conditions: in vivo, 0.0004 mg/kg; summary of the method: as §4
[39] = tested on: Mus musculus; assay: Toxicity in PS mouse allografted with mouse P388 cells assessed as change in body weight at 0.2 ug/kg relative to control; assay type: organism-based; conditions: in vivo, 0.0002 mg/kg; summary of the method: as §4

Row | Compound | Activity [1] [g] | Activity [2] | inhibition [3] | T/C [4] [%] | T/C [5] [%] | T/C [6] [%] | T/C [8] [%] | Activity [9] [g] | EC50 [10] [ng/mL] | Activity [12] [g] | Activity [13] | Activity [14] [g] | T/C [15] [%] | Activity [16] [g] | Activity [17] | Activity [18] | Activity [19] | T/C [22] [%] | T/C [23] [%] | Activity [24] | other results
1 | COc1cc2cc(c1Cl)N(C)C(=O)C[C@H](OC(=O)[C@H](C)N(C)C(=O)C(C)C)[C@]1(C)O[C@H]1[C@H](C)[C@@H]1C[C@@](OC)(NC(=O)O1)[C@H](OC)/C=C/C=C(\C)C2 | -1.8 | Non-toxic | Active | 99 | 100 | 96 | 99 | -2.1 | 0.16 (≈ 0.000218 µM) | -1.1 | Non-toxic | -1 | 99 | -2 | Non-toxic | Non-toxic | Non-toxic | 99 | 101 | 1 ×10⁻⁸ mol/L | Activity [7]: -0.9 g; T/C [11]: 100%; T/C [20]: 136%; Activity [21]: Non-toxic; Activity [25]: -0.5 g; Activity [26]: Non-toxic; Activity [27]: Non-toxic; Activity [28]: Non-toxic; Activity [29]: -0.6 g; Activity [30]: -3 g
2 | COc1cc2cc(c1Cl)NC(=O)/C=C/[C@]1(C)O[C@H]1[C@H](C)[C@@H]1C[C@@](O)(NC(=O)O1)[C@H](OC)/C=C/C=C(\C)C2 | 0 | Non-toxic | Active | 95 | 115 | 110 | 110 | -0.5 | 19 (≈ 0.0356 µM) | -0.2 | Non-toxic | 1.2 | 115 | -0.3 | Non-toxic | Non-toxic | Non-toxic | 110 | 100 | 1 µM | Activity [31]: Non-toxic; T/C [32]: 100%; Activity [33]: Non-toxic; T/C [34]: 100%; Activity [35]: Non-toxic; Activity [36]: -0.1 g; Activity [25]: -0.5 g; Activity [26]: Non-toxic; T/C [37]: 90%; Activity [27]: Non-toxic; Activity [29]: 0.4 g; Activity [38]: 0.1 g; Activity [39]: 1 g
